Data published in ChEMBL document CHEMBL1782036, “Atovaquone derivatives as potent cytotoxic and apoptosis inducing agents” (Bioorg Med Chem Lett, 2009).
Activity calls are given as the source filed them. The rule behind the calls is not given here.

Assays:
DU-145 [1] = assay: Growth inhibition of human DU145 cells after 72 hrs by MTT assay; format: functional, cell-based; conditions: DU-145, 72 h
Outline: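 Du145 human prostate carcinoma cells were screened by MTT cell-growth inhibition assay. IC50 values are means of three experiments.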

DU-145 [2] = assay: Induction of apoptosis in human DU145 cells at 10 uM after 72 hrs by AnnexinV conjugated 7- AAD staining by flow cytometry; format: functional, cell-based
Outline: (§1)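 Du145 cells were treated for 72 h and stained with Annexin V conjugate plus 7-AAD. Flow cytometry read PS externalization and membrane integrity, scoring cells as live (double negative), early apoptotic, or late apoptotic/necrotic (double positive). Untreated cells served as the control.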

IMR-90 = assay: Antiproliferative activity against human IMR90 cells after 72 hrs by MTT assay; format: cell-based; conditions: IMR-90, 72 h
A549 = assay: Antiproliferative activity against human A549 cells after 72 hrs by MTT assay; format: functional, cell-based; conditions: A549, 72 h
HeLa = assay: Antiproliferative activity against human HeLa cells after 72 hrs by MTT assay; format: functional, cell-based
HepG2 = assay: Antiproliferative activity against human HepG2 cells after 72 hrs by MTT assay; format: functional, cell-based; conditions: HepG2, 72 h
HT-1080 = assay: Antiproliferative activity against human HT1080 cells after 72 hrs by MTT assay; format: functional, cell-based; conditions: HT-1080, 72 h
HT-29 = assay: Antiproliferative activity against human HT-29 cells after 72 hrs by MTT assay; format: functional, cell-based; conditions: HT-29, 72 h
KB = assay: Antiproliferative activity against human KB cells after 72 hrs by MTT assay; format: functional, cell-based
[3] = Antiproliferative activity against human L78 cells after 72 hrs by MTT assay; format: functional, cell-based; conditions: L78, 72 h
MCF7 = assay: Antiproliferative activity against human MCF7 cells after 72 hrs by MTT assay; format: functional, cell-based; conditions: MCF7, 72 h
MOLT-4 = assay: Antiproliferative activity against human MOLT4 cells after 72 hrs by MTT assay; format: functional, cell-based; conditions: MOLT-4, 72 h
OS-RC-2 = assay: Antiproliferative activity against human OS-RC2 cells after 72 hrs by MTT assay; format: functional, cell-based; conditions: OS-RC-2, 72 h
SGC-7901 = assay: Antiproliferative activity against human SGC7901 cells after 72 hrs by MTT assay; format: functional, cell-based; conditions: SGC-7901, 72 h
U-251 = assay: Antiproliferative activity against human U251 cells after 72 hrs by MTT assay; format: functional, cell-based; conditions: U-251, 72 h
DU-145 [4] = assay: Induction of apoptosis in human DU145 cells at 5 uM after 72 hrs by AnnexinV conjugated 7- AAD staining by flow cytometry; format: functional, cell-based; outline: as §1
DU-145 [5] = assay: Induction of apoptosis in human DU145 cells assessed as caspase-9 activation at 1 to 10 uM after 24 hrs by Western blot analysis; format: functional, cell-based
Outline: (§2)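 Du145 lysates from dose-ranging treatment were analysed by Western blot for activation of caspase 9 and caspase 3.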

DU-145 [6] = assay: Induction of apoptosis in human DU145 cells assessed as caspase-3 activation at 1 to 10 uM after 24 hrs by Western blot analysis; format: functional, cell-based; outline: as §2
DU-145 [7] = assay: Induction of chromatin condensation in human DU145 cells at 20 uM by Hoechst 33342 staining by fluorescent microscopy; format: functional, cell-based
Outline: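 Du145 cells were exposed for 24 h, with 0.2% DMSO as the vehicle control. Nuclei were stained with Hoechst 33342 and viewed by fluorescence microscopy at 100× for chromatin condensation and nuclear shrinkage.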

DU-145 [8] = assay: Induction of apoptosis in human DU145 cells at 10 uM assessed as live cell level after 72 hrs by AnnexinV conjugated 7- AAD staining by flow cytometry; format: functional; outline: as §1
DU-145 [9] = assay: Induction of apoptosis in human DU145 cells at 10 uM assessed as early apoptosis level after 72 hrs by AnnexinV conjugated 7- AAD staining by flow cytometry; format: functional; outline: as §1
DU-145 [10] = assay: Induction of apoptosis in human DU145 cells at 10 uM assessed as dead cell level after 72 hrs by AnnexinV conjugated 7- AAD staining by flow cytometry; format: functional
Outline: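 Du145 human prostate carcinoma cells exposed to compound for 72 h, then stained with Annexin V and 7-AAD and analysed by flow cytometry. Annexin V detects phosphatidylserine externalised to the outer membrane leaflet, and 7-AAD enters only membrane-compromised cells. Dead cells were those positive for both stains. Untreated cells served as control.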

O=C1C=C(N2CCN(c3ccccc3)CC2)C(=O)c2c(O)cccc21
IC50 (DU-145 [1]): 2.8 µM | Activity (DU-145 [2]): Active | IC50 (IMR-90): > 50 µM | IC50 (A549): 4.2 µM | IC50 (HeLa): 6.9 µM | IC50 (HepG2): 5.4 µM | IC50 (HT-1080): 8.2 µM | IC50 (HT-29): 2.9 µM | IC50 (KB): 7 µM | IC50 [3]: 3.6 µM | IC50 (MCF7): 5.2 µM | IC50 (MOLT-4): > 50 µM | IC50 (OS-RC-2): 1.5 µM | IC50 (SGC-7901): 3.7 µM | IC50 (U-251): 6.1 µM | Activity (DU-145 [4]): Active | Activity (DU-145 [5]): Dose-dependent effect | Activity (DU-145 [6]): Dose-dependent effect | Activity (DU-145 [7]): Active | Activity (DU-145 [8]): 2.8% | Activity (DU-145 [9]): 37.6% | Activity (DU-145 [10]): 58%
